{
  "source": "paper PMC6474823",
  "about": "(Molecular cell, 2019)",
  "biological_target": "Hck^3D V284C (Homo sapiens, UniProt P08631, V276C)",
  "sequence (P08631 81-526 V276C)": "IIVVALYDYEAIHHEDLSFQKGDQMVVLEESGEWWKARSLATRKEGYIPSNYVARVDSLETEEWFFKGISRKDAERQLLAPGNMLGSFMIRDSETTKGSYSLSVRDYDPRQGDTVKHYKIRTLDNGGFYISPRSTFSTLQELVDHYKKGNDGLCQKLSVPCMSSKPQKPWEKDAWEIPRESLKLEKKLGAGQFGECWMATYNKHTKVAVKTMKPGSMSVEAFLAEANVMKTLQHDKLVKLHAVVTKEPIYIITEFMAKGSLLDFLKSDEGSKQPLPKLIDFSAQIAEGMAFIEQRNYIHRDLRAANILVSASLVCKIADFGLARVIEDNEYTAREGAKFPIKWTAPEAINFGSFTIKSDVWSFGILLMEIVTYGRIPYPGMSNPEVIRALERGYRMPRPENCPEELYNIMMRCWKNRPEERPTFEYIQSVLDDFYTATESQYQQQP",
  "assay": "Inhibitor IC50 determination, fluorescent SFK peptide kinase assay",
  "type": "biochemical",
  "settings": "1 mM ATP",
  "method_in_brief": "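Kinase concentrations were set in the linear range by prior titration: Src3D WT or V284C at 7.5 nM, Hck3D WT or V284C at 5 nM. Kinase was incubated 30 min with test compound (30 μM top, 3-fold serial dilutions, 10 points) and 1 mM ATP in HEPES pH 7.5 buffer with MgCl2, EGTA, BSA, vanadate and BME. Then 20 μM pyrene-labelled SFK peptide was added for 2 h. Fluorescence was read at ex 344/em 405 nm, in triplicate.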",
  "data": [
    {"compound": "CNC(=O)C(C#N)=Cc1c(C#Cc2cc(NC(=O)c3cccc(C(F)(F)F)c3)ccc2C)c2cncnc2n1CCOC", "note": "[compound 3, (E)- and (Z)-N-(3-((6-(2-cyano-3-(methylamino)-3-oxoprop-1-en-1-yl)-7-(2-methoxyethyl)-7H-pyrrolo[2,3-d]pyrimidin-5-yl)ethynyl)-4-methylphenyl)-3-(trifluoromethyl)benzamide]", "values": [
      {"measurement": "inhibition of Hck V284C (IC50, Figure 4C)", "result": "potently inhibited"}
    ]}
  ]
}
